The test system of experiment [1] is Leukemia cell lines. Put plainly: NCI sixty cell panel, leukemia subpanel. The format is cell-based. Conditions: Homo sapiens; for IC (TGI): read-out: pTGI Leukemia.
The test system of experiment [2] is Ovarian cancer cell lines. Put plainly: NCI sixty cell panel, ovarian subpanel. Conditions: Homo sapiens, read-out: pTGI Ovarian. The experiment is classed as cell-based.
For experiment [3], the system named is Breast cancer cell lines. Description: NCI sixty cell panel, breast subpanel. The following applies: Homo sapiens, read-out: pTGI Breast. The experiment is classed as cell-based.
Experiment [4] deals with sixty human tumor cell lines. Put plainly: NCI sixty cell panel, mean of full panel. The experiment is classed as cell-based. Conditions: for GI50: read-out: pGI50 MG-MID (converted); for CC50: read-out: pLC50 MG-MID (converted); for IC (TGI): read-out: pTGI MG-MID.
Experiment [5] concerns plasma membrane electron transport (PMET), HL60 and HL60ρ^0 cells. Description: PMET inhibition. The experiment is classed as cell-based, human. The following applies: at 200 µM, 30 min pretreatment. The essentials:
(§1)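 Plasma membrane electron transport assay: leukemic cells (10^5 per well in 0.1 ml) pretreated 30 min with test compound in DMSO (<0.1% final). WST-1 and mPMS then added (final 500 µM and 20 µM). WST-1 reduction followed in real time at 450 nm and expressed as % of control.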

The test system of experiment [6] is Renal cancer cell lines. Description: NCI sixty cell panel, renal subpanel. The format is cell-based. Conditions: Homo sapiens, read-out: pTGI Renal.
Experiment [7] deals with Colon cancer cell lines. Put plainly: NCI sixty cell panel, colon subpanel. The experiment is classed as cell-based. The following applies: Homo sapiens, read-out: pTGI Colon.
In experiment [8] the test system is Melanoma cell lines. Put plainly: NCI sixty cell panel, melanoma subpanel. The format is cell-based. The following applies: Homo sapiens, read-out: pTGI Melanoma.
Experiment [9] deals with panel of 36 human tumor cell lines. Description: Oncotest 36 cell line assay. The experiment is classed as cell-based. The following applies: four days exposure. Summed up:
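Panel of 36 lines: 24 derived from patient tumor xenografts passaged subcutaneously in nude mice, 12 commercial. Grown at 37°C, 5% CO2, in RPMI 1640 with 10% fetal calf serum and 0.1 mg/ml gentamicin. Test compound added one day after plating, at 5 concentrations, for four days. DNA content read by propidium iodide fluorescence. Three independent experiments, each in triplicate; IC70 values.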

Experiment [10] deals with C-erbB2. Put plainly: Stability of C-erbB2 and β-actin in MCF-7 cells. The experiment is classed as cell-based, human. The following applies: Western blot. The essentials: (§2)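 MCF7 cells (1×10^6) seeded in six-well plates and grown overnight. Cycloheximide (100 µmol/L) given alone, with MG-132 (10 µmol/L), or with test compound for 8 and 16 h in total. Lysates Western blotted with polyclonal anti-BCA2 (1:800), monoclonal anti-β-actin (1:5000) and monoclonal anti-C-erbB2 (1:2000). Band mean grey value and integrated density expressed relative to control sample; protein levels normalised to β-actin.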

The test system of experiment [11] is HL60 and HL60 ρ^0 cells. Put plainly: 2-day MTT cell proliferation assay in HL60 and HL60ρ0 cells. The experiment is classed as cell-based. Conditions: Homo sapiens, HL-60, 48 h, read-out: IC50 for cell proliferation. Summed up: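 Cells exposed to test compound for 48 h, then MTT reduction read as a measure of proliferation. IC50 for cell proliferation derived from the readings.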

The subject of experiment [12] is PMET, B1647, HEL and M07e. Put plainly: PMET inhibition in human leukemic cell lines B1647, HEL and M07e. The experiment is classed as cell-based. Conditions: read-out: PMET inhibition IC50. The essentials: as §1
In experiment [13] the test system is Prostate cancer cell lines. Description: cells. The format is cell-based. The following applies: Homo sapiens, read-out: pTGI Prostate.
Experiment [14] relates to BCA2. Put plainly: Analysis of BCA2 protein stability in MCF7 cells. The following applies: MCF-7 cells, in the presence of cycloheximide (CHX), 16 h. The experiment is classed as cell-based, human. Summed up: as §2
Experiment [15] deals with NSCLC cell lines. Description: NCI sixty cell panel, NSCLC subpanel. The experiment is classed as cell-based. The following applies: Homo sapiens, read-out: pTGI NSCLC.
Experiment [16] deals with CNS cancer cell lines. Description: cells. Conditions: Homo sapiens, read-out: pTGI CNS. The experiment is classed as cell-based.
In experiment [17] the test system is leukemia cell lines HL-60, K562, MOLT-4, CCRF-CEM, RPMI-8226, SR. Description: Hollow fiber assay. The experiment is classed as in vivo, human. The following applies: panel of six leukemia cell lines.
Experiment [18] has as its system HL-60-TB leukemia. Put plainly: Human tumor xenograft in nude mice. The format is in vivo. The following applies: HL-60-TB leukemia xenograft in nude mice.

The structures appear in SMILES notation. Counter-ions that a name gives are not always drawn. Where a SMILES comes first, the peptide text is derived from it. The star is where a group is joined. Cbz = O=C(OCc1ccccc1)*

From article PMC2754042 (Journal of medicinal chemistry, 2008) come the findings set out here.

As for `COc1ccc2c(c1)/C(=C\c1cccc(/C=C3/C(=O)N(C)c4ccc(OC)cc43)n1)C(=O)N2C` [Compound 3p], the GI50 is 1.17 µM in experiment [1] (read-out: pGI50 Leukemia (converted)) and 1.74 µM in experiment [4]. Besides, the IC (TGI) in experiment [2] was 31.6 µM; in experiment [3] it was 20 µM; in experiment [4] it was 12.3 µM. Besides, the CC50 in experiment [4] was 43.7 µM.
Consider `COc1ccc2[nH]cc(/C=c3\[nH]c(=O)/c(=C/c4c[nH]c5ccc(OC)cc45)[nH]c3=O)c2c1` [Compound 9b], for which the GI50 in [4] is 93.3 µM.
On to `O=C1Nc2ccc(Br)cc2/C1=C\c1cccc(/C=C2/C(=O)Nc3ccc(Br)cc32)n1` [Compound 3j], for which the IC (TGI) in [2] is 25.7 µM. In [4], the GI50 is 8.32 µM and the CC50 is 56.2 µM.
For the molecule `COc1cc2c(cc1C)NC(=O)/C2=C/c1cccc(/C=C2/C(=O)Nc3cc(C)c(OC)cc32)n1` [Compound 3n], in experiment [4], the GI50 is 51.3 µM and the IC (TGI) was 95.5 µM.
With `O=C1Nc2ccc(C(=O)O)cc2/C1=C\c1cccc(/C=C2/C(=O)Nc3ccc(C(=O)O)cc32)n1` [Compound 3i], in [4], the CC50 is 89.1 µM and the IC (TGI) was 83.2 µM. Moreover, the PMET inhibition entry in experiment [5] is “inactive”.
`CN(C)c1ccc2c(c1)/C(=C\c1cccc(/C=C3/C(=O)Nc4ccc(N(C)C)cc43)n1)C(=O)N2` [Compound 3g]: in experiment [6], the IC (TGI) was 50.1 µM. Also, in experiment [4], the GI50 was 5.37 µM, the CC50 was 91.2 µM and the IC (TGI) was 40.7 µM. In addition, the PMET inhibition result in experiment [5] is “inactive”.
On to `O=C1Nc2cccc(Cl)c2/C1=C\c1cccc(/C=C2/C(=O)Nc3cccc(Cl)c32)n1` [Compound 3b], for which the IC (TGI) in experiment [7] was 5.01 µM; in experiment [8], 3.16 µM; in experiment [2], 2.82 µM. The GI50 in [4] is 0.457 µM. Besides, the “mean IC70” value in [9] stood at 0.35 µg/mL. Moreover, in experiment [10], the “effects on β-actin or the oncogenic receptor C-erbB2” value is “No effects”. The figures for the IC50 in experiment [11] and in experiment [12] were 3 to 8 µM and 15 to 30 µM, respectively.
Take `O=C1Nc2cc(Cl)ccc2/C1=C\c1cccc(/C=C2/C(=O)Nc3cc(Cl)ccc32)n1` [Compound 3l]: in [4], the GI50 is 2.04 µM, the CC50 is 39.8 µM and the IC (TGI) is 8.71 µM.
As to `O=C1Nc2ccc(F)cc2/C1=C\c1cccc(/C=C2/C(=O)Nc3ccc(F)cc32)n1` [Compound 3h], the IC (TGI) in experiment [2] is 25.1 µM. Also, in experiment [4], the GI50 was 3.24 µM, the CC50 is 60.3 µM and the IC (TGI) was 11.7 µM.
As for `O=C1Nc2ccccc2/C1=c1/[nH]c(=O)/c(=C2/C(=O)Nc3ccccc32)[nH]c1=O` [Compound 7a], in experiment [4], the GI50 is 89.1 µM.
On to `CN1C(=O)/C(=C/c2cccc(/C=C3/C(=O)N(C)c4ccccc43)n2)c2ccccc21` [Compound 3o], for which the IC (TGI) in experiment [1] is 15.8 µM; in experiment [13], 39.8 µM; in experiment [4], 26.9 µM. Moreover, in experiment [4], the GI50 was 8.13 µM. Also, in experiment [4], the CC50 is 49 µM. Besides, the PMET inhibition result in experiment [5] is “inactive”.
`O=C(O)CCC(=O)c1ccc2c(c1)/C(=C\c1cccc(/C=C3/C(=O)Nc4ccc(C(=O)CCC(=O)O)cc43)n1)C(=O)N2` [Compound 3f]: in experiment [4], the GI50 is 75.9 µM and the IC (TGI) is 95.5 µM.
As to `O=C1Nc2ccc(O)cc2/C1=C\c1cccc(/C=C2/C(=O)Nc3ccc(O)cc32)n1` [Compound 3e], in experiment [4], the GI50 is 39.8 µM, the CC50 is 97.7 µM and the IC (TGI) was 87.1 µM. The IC50 in [12] lay within 40 to 50 µM.
For the molecule `CC(C)C[C@@H](C=O)NC(=O)[C@H](CC(C)C)NC(=O)[C@H](CC(C)C)NC(=O)OCc1ccccc1` [MG-132, Z-Leu-Leu-Leu-al] (Cbz-Leu-Leu-Leu-aldehyde), the “increase of BCA2 protein compared to CHX treatment” value in experiment [14] is on record as “more than 10 fold”.
For the molecule `CC[C@]1(O)C[C@H]2CN(CCc3c([nH]c4ccccc34)[C@@](C(=O)OC)(c3cc4c(cc3OC)N(C=O)[C@H]3[C@@](O)(C(=O)OC)[C@H](OC(C)=O)[C@]5(CC)C=CCN6CC[C@]43[C@@H]65)C2)C1` [Vincrist ine sulfate, reference compound], the IC (TGI) in experiment [1] is 15.8 µM; in experiment [15], 15.8 µM; in [7], 3.98 µM; in [16], 6.31 µM; in experiment [8] it was 7.94 µM; in [2], 20 µM. Also, the IC (TGI) was 20 µM in [6], 6.31 µM in experiment [13], 7.94 µM in experiment [3] and 10 µM in experiment [4]. Also, the GI50 in [4] was 0.2 µM.
For the molecule `CC(=O)n1c(=O)/c(=C/c2c[nH]c3ccccc23)n(C(C)=O)c(=O)/c1=C/c1c[nH]c2ccccc12` [Compound 8a], the IC (TGI) in experiment [6] is 50.1 µM. For the same molecule, in experiment [4], the GI50 was 74.1 µM and the IC (TGI) is 91.2 µM. The PMET inhibition entry in [5] was “inactive”.
For `O=C1Nc2ccc(Cl)cc2/C1=C\c1cccc(/C=C2/C(=O)Nc3ccc(Cl)cc32)n1` [Compound 3c], in experiment [4], the GI50 is 1.07 µM, the CC50 is 16.2 µM and the IC (TGI) was 3.39 µM. The IC50 in [11] was in the range of 3 to 8 µM.
On to `O=C1Nc2ccccc2/C1=C\c1cccc(/C=C2/C(=O)Nc3ccccc32)n1` [Compound 3a], for which the figures for the IC (TGI) in [6] and in experiment [3] were 1.62 µM and 2 µM, respectively. For the same molecule, the GI50 in [4] is 0.457 µM. Also, in experiment [4], the CC50 is 14.1 µM.
Regarding `Cc1cc2c(cc1O)/C(=C\c1cccc(/C=C3/C(=O)Nc4cc(C)c(O)cc43)n1)C(=O)N2` [Compound 3m], in experiment [4], the GI50 was 69.2 µM and the IC (TGI) was 97.7 µM.
As for `O=c1[nH]/c(=C\c2c[nH]c3ccccc23)c(=O)[nH]/c1=C\c1c[nH]c2ccccc12` [Compound 9a], the GI50 in [4] was 81.3 µM. Moreover, the PMET inhibition entry in experiment [5] was “inactive”.
Regarding `COc1ccc2c(c1)/C(=C\c1cccc(/C=C3/C(=O)Nc4ccc(OC)cc43)n1)C(=O)N2` [Compound 3d], in [8], the IC (TGI) is 3.98 µM. In experiment [4], the GI50 is 1.2 µM, the CC50 was 39.8 µM and the IC (TGI) is 7.08 µM. Moreover, in experiment [9], the “mean IC70” value was found to be 0.56 µg/mL. Further, the IC50 in experiment [12] was 30 to 45 µM. Besides, in experiment [17], the “hollow fiber assay combined i.p. + s.c. score” value was 22. Further, in experiment [18], the “distal site antitumor activity in xenograft” value is given as “did not show significant activity”.
Take `O=C1Nc2ccc(S(=O)(=O)O)cc2/C1=C\c1cccc(/C=C2/C(=O)Nc3ccc(S(=O)(=O)O)cc32)n1` [Compound 3k]: in experiment [4], the GI50 was 97.7 µM.
